TNAP inh hi DEA – human TNAP enzyme inhibitors, primary screen, biochemical, luminescent, high phosphate acceptor level, uHTS. purified TNAP, CDP-star luminescence, 1 M DEA. inhibition, % at 20 µM. 0.03% of 200,000 active. AID 1135, 2008;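 active = over 50% inhibition of tissue-nonspecific alkaline phosphatase at 20 µM in the single-dose screen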
Target sequence (P05186 whole entry, looked up): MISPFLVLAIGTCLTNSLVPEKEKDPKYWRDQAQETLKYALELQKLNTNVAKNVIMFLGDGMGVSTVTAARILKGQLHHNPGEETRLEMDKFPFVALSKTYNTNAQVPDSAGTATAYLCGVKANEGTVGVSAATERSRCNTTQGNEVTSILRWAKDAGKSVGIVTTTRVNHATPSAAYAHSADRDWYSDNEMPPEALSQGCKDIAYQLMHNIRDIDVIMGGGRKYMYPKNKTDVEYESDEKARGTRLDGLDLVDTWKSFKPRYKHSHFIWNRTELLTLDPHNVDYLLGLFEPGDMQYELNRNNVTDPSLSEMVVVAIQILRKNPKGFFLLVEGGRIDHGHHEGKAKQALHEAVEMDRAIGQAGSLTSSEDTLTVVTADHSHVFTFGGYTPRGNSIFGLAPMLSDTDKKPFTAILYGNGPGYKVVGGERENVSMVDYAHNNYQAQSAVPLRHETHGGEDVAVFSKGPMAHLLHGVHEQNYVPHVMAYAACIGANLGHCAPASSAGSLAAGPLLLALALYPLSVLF
TNAP inh noacc – human TNAP enzyme inhibitors, primary screen, biochemical, luminescent, no phosphate acceptor, uHTS; Alkaline phosphatase, tissue-nonspecific isozyme (Homo sapiens), P05186; purified TNAP, CDP-star luminescence, 30 min; inhibition, % at 20 µM; 0.26% of 200,000 active;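 active = tissue-nonspecific alkaline phosphatase inhibition above about 50% at 20 µM in the single-dose screen, limit read from the data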
Furin inhibitor – human furin inhibitors, primary screen, biochemical, fluorescence intensity; P09958; purified furin, fluorogenic substrate cleavage; inhibition, % at 20 µM or 30 µM; 0.061% of 220,000 active; AID 463115, 2010; in the data active = inhibition above about 25%
TNAP act hiacc – TNAP activators at high phosphate acceptor level, primary screen, biochemical, luminescence, uHTS; Alkaline phosphatase, tissue-nonspecific isozyme (Homo sapiens), P05186; purified TNAP, CDP-star luminescence, 1 M DEA, 30 min; hits give high values; 0 = EDTA background, 1 = DMSO-only activity; activation factor at 20 µM; 200,000 tested, under 10 active;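 active = activation factor at least 2 at 20 µM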
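Control set: EDTA negative control, DMSO positive control / Assay system: human TNAP / Quantity: TNAP 1/800 final / Evaluation: TNAP activation factor scaled between EDTA and DMSO control wells / Measured by: luminescent substrate turnover signal / Compound dosing: one dose, 20 µM / Times: 30 min enzyme reaction at room temperature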
Pf gamet viab – late stage P. falciparum gametocyte viability inhibitors, primary screen, ATP luminescence, HTS; P. falciparum stage V gametocytes, 24 h; inhibition, % at 10.9 µM; 0.065% of 150,000 active; AID 743093, 2013;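 active = inhibition above the mean plus 3 SD of compounds within the control limits, set per campaign, cut at about 38% in these data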
Efa HMGR inh – inhibitors of E. faecalis class II HMGR, primary screen, biochemical, Enterococcus faecalis; purified E. faecalis HMGR, NADPH absorbance 340 nm kinetic; HMG-CoA reductase (Enterococcus faecalis, mvaE); 0.41% of 190,000 active; AID 1066, 2008; inhibition, % at 10 µM;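 active = inhibition above a set limit, the median over all tested compounds plus 3 SD, cut at about 9.5% in these data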;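 note: enzyme runs in reverse so mevalonate oxidation gives rising NADPH absorbance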
Numbers stand for hits. Shown are actives, neighbours in structure and some others; about 0.68% of the full set was active somewhere.

Screening O=C(NCc1ccc(F)cc1)C1CCN(S(=O)(=O)N2CCCC2)CC1 returned TNAP inh hi DEA inactive, TNAP inh noacc inactive, Furin inhibitor inactive, TNAP act hiacc inactive, Pf gamet viab inactive and Efa HMGR inh inactive.
Screening COc1cc(/C=C2/CCC/C(=C\c3cc(O)c(OC)c(Cl)c3)C2=O)cc(Cl)c1O returned TNAP inh hi DEA 53.4, TNAP inh noacc 51.8, Furin inhibitor inactive, TNAP act hiacc inactive and Efa HMGR inh inactive.
For CC1CCCN(C(=O)CSc2nc3ncccc3[nH]2)C1 (centres undefined) the results were TNAP inh hi DEA inactive, TNAP inh noacc 53.1, Furin inhibitor inactive, TNAP act hiacc inactive, Pf gamet viab inactive and Efa HMGR inh inactive.
Screening Cc1cccc(-n2cnc3sc(C)c(C)c3c2=O)c1 returned Furin inhibitor inactive and Pf gamet viab inactive.
Screening CCCc1cc(NC(=O)CCl)n(-c2ccccc2)n1 returned TNAP inh hi DEA inactive, TNAP inh noacc inactive, Furin inhibitor inactive, TNAP act hiacc inactive and Efa HMGR inh inactive.
Cc1ccc(CN(CC(=O)NC2CCCC2)C(=O)CSc2nnc(COc3ccccc3)o2)cc1 was read as TNAP inh hi DEA inactive, TNAP inh noacc inactive, Furin inhibitor 25.0, TNAP act hiacc inactive, Pf gamet viab inactive and Efa HMGR inh inactive.
`Cc1c(C(=O)N2CCc3ccccc32)cnn1C` gave TNAP inh hi DEA inactive, TNAP inh noacc inactive, Furin inhibitor inactive, TNAP act hiacc inactive, Pf gamet viab inactive and Efa HMGR inh 11.1.
`C/C(=N/NC(=O)CNC(=O)c1ccccn1)c1cccc([N+](=O)[O-])c1` gave TNAP inh hi DEA inactive, TNAP inh noacc inactive, Furin inhibitor inactive, TNAP act hiacc inactive, Pf gamet viab inactive and Efa HMGR inh inactive.
Screening Cc1ccc(OCC(=O)N2CCN(C(=O)c3ccco3)CC2)cc1 returned TNAP inh hi DEA inactive, TNAP inh noacc inactive, Furin inhibitor inactive, TNAP act hiacc inactive, Pf gamet viab inactive and Efa HMGR inh inactive.
Screening CC(C)C(=O)NC(=S)Nc1ccccc1C(=O)NC1CCCCC1 returned TNAP inh hi DEA inactive, TNAP inh noacc inactive, Furin inhibitor inactive, TNAP act hiacc inactive, Pf gamet viab 52 and Efa HMGR inh inactive.
For CC1CC(=S)Nc2ccccc2N1C(=O)Nc1ccccc1 (centres undefined) the results were TNAP inh hi DEA inactive, TNAP inh noacc inactive, Furin inhibitor inactive, TNAP act hiacc inactive, Pf gamet viab inactive and Efa HMGR inh inactive.
`CN(C)/C=C(/C(=O)c1ccc(Cl)cc1)S(=O)(=O)c1ccc(Cl)cc1` gave TNAP inh hi DEA inactive, TNAP inh noacc inactive, Furin inhibitor inactive, TNAP act hiacc inactive and Efa HMGR inh 12.
For CCOc1cccc(/C=N/NC(=O)c2cc(-c3cccn3C)n[nH]2)c1O the results were TNAP inh hi DEA inactive, TNAP inh noacc inactive, Furin inhibitor inactive, TNAP act hiacc inactive and Efa HMGR inh inactive.
`Cc1cc2c(cc1C)C(c1cccc([N+](=O)[O-])c1)CC(=O)N2` (centres undefined) gave TNAP inh hi DEA inactive, TNAP inh noacc inactive, Furin inhibitor inactive, TNAP act hiacc inactive, Pf gamet viab 51 and Efa HMGR inh inactive.
For O=C1CN(S(=O)(=O)c2cc(Cl)ccc2Cl)CCN1 the results were TNAP inh hi DEA inactive, TNAP inh noacc inactive, Furin inhibitor inactive, TNAP act hiacc inactive and Efa HMGR inh inactive.
`CCC(=O)N(Cc1cc2ccccc2[nH]c1=O)c1ccccc1OC` gave Pf gamet viab inactive.
CC(/C=N/NC(=O)c1cc(-c2cccnc2)nc2c1c(C)nn2-c1ccccc1)=C\c1ccccc1 was read as TNAP inh hi DEA inactive, TNAP inh noacc inactive, Furin inhibitor inactive, TNAP act hiacc inactive, Pf gamet viab inactive and Efa HMGR inh inactive.
Screening Cc1cccnc1CCNC(=O)CC1C(=O)NCCN1CC1CCCCC1 (centres undefined) returned TNAP inh hi DEA inactive, TNAP inh noacc inactive, Furin inhibitor inactive, TNAP act hiacc inactive, Pf gamet viab inactive and Efa HMGR inh inactive.

From PubChem BioAssay
